MPTP block = permeability transition pore inhibition; isolated mouse mitochondria, Ca2+ swelling absorbance, 30 min; inhibition, % at 10 µM; actives 1.4% (n = 360,000); AID 602449;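 active = inhibition of 50% or more, scaled per plate between neutral and stimulator controls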
aDG glyco up = alpha-DG glycosylation activation | Pro5-aDG cells, alpha-DG glycosylation AlphaScreen (IIH6); 0% Pro5, 100% B10-LARGE cell signal | activation, % at 10 µM | actives 0.22% (n = 360,000) | AID 624168;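 active = activation of at least 8% versus controls, or a plate z-score of at least 8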;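 note: Pro5 are CHO cells carrying HIG-tagged alpha-DG that lacks glycosylation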
ADAM10 inh = inhibitors of human ADAM10 | actives 0.62% (n = 370,000) | inhibition, % at 7 µM | AID 720582 | recombinant ADAM10, EDANS/DABCYL FRET peptide cleavage, 3 h | O14672;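 active = inhibition above a per-campaign cutoff equal to the mean of compounds falling between control-based bounds plus 3 SD, cut at about 20% in these data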
Target sequence (O14672 214-748 limits assumed): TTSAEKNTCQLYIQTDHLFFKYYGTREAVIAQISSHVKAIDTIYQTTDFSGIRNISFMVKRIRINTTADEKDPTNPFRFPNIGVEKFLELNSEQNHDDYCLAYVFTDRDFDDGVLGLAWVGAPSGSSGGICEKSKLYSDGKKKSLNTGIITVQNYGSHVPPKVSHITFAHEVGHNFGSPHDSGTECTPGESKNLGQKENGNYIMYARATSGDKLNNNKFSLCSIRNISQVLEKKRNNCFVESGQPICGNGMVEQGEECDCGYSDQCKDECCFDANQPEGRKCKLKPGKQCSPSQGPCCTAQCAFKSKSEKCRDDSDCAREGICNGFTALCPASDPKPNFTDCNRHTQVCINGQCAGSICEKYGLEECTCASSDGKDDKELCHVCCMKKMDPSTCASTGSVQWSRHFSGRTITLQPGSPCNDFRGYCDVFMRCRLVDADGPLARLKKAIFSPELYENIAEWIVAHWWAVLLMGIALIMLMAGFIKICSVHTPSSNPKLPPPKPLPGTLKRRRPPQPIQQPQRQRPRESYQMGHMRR
V-ATPase pH = yeast V-ATPase proton transport regulation by pHLuorin. response, % at 10 µM. actives 0.37% (n = 350,000). S. cerevisiae, pHLuorin cytosolic pH fluorescence; in the data active = response mostly above about 7.3%, no sharp cut-off; inactive = mostly below about 5.4%; note: actives read high
Lipid droplet = modulators of hepatic lipid droplet formation; AML12 mouse hepatocytes, oleate lipid droplets, BODIPY imaging; inhibition, % at 6.5 µM; actives 0.4% (n = 240,000);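 active = lipid droplet intensity inhibited by at least 50%, with more than 500 cells counted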
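System: AML12 hepatocytes (mouse). Probe or stimulus: oleic acid at 100 µM to induce lipid droplet formation. Times: overnight treatment with compound plus oleate. Detection: Image-based BODIPY and DAPI two-channel analysis. Evaluation: percent inhibition of filter-corrected integrated lipid droplet intensity per well.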
ADAM17 inh = ADAM17 inhibition, QFRET primary screen; P78536; recombinant ADAM17, EDANS/DABCYL FRET peptide cleavage; inhibition, % at 6.95 µM; actives 0.83% (n = 370,000); AID 720648;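 active = inhibition above the mean of compounds lying between control limits plus 3 SD, set per campaign, cut at about 8.5% in these data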
aDG glyco conf = alpha-DG glycosylation activation, confirmation | shares compounds with aDG glyco up | Pro5-aDG cells, IIH6 AlphaLISA; scaled to LARGE-overexpressing B10 cells as 100% | activation, % at 10 µM (by protocol) | actives 17% (n = 600);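 active = activation of at least 7% in one or more replicates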;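 note: cells exposed to compound for two days before detection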
Hits are given with their value; - = inactive; . = no result shown. Compounds with a hit are over-represented: about 3.1% of the library has one in this group of screens.

SMILES | MPTP block | aDG glyco up | ADAM10 inh | V-ATPase pH | Lipid droplet | ADAM17 inh | aDG glyco conf
CSc1nc(O)c(C(c2ccc(O)cc2)c2c(O)nc(SC)[nH]c2=O)c(=O)[nH]1 | - | - | - | - | - | - | .
N#Cc1ccc(-c2nc3c4ccccc4ccn3c2CC2CCCCC2)cc1 | - | 22 | - | . | . | - | 7.2
CC(OC(=O)c1ccc(Cl)nc1)C(=O)NCc1ccc2c(c1)OCO2 (stereo unspecified) | - | 7.2 | - | - | . | - | -
O=C(CSc1nc2ccccc2n1Cc1ccccc1Cl)N/N=C\c1cccc(Oc2ccccc2)c1 | . | . | - | . | . | - | .
Cc1ccc(S(=O)(=O)N(C)C)cc1NC(=O)COC(=O)Cc1ccccc1F | - | 11 | - | - | . | - | -
Cc1cccn2c(=O)c(C(=O)NC3CC(C)CC(C)(C)C3)c(O)nc12 (stereo unspecified) | - | 3.6 | - | - | . | - | -
CCOC(=O)C1CCCN(C(=O)Cn2nc(C)c3c(C)n(-c4ccccc4)nc3c2=O)C1 (stereo unspecified) | - | 9.8 | - | - | - | - | -
C/C(=N\Nc1ccc([N+](=O)[O-])cc1)c1ccc(C#N)cc1 | - | - | - | - | - | - | .
CC(C)NC(=O)Cn1cc(C(=O)C2CC2)c2ccccc21 | - | 11 | - | - | - | - | -
C/C(=N\Nc1ncc(Cl)cc1Cl)c1ccc2c(c1)OCO2 | - | 13 | - | - | - | - | -
CC(C)Oc1ccc(OCCCN2CCCCCC2)cc1 | - | 5.2 | - | - | - | - | 13
CCc1ccc(C(CNC(=O)c2ccc3c(=O)n(-c4ccccc4F)c(=S)[nH]c3c2)N(C)C)cc1 (stereo unspecified) | - | 10 | - | - | - | - | 6.9
CN(C)C(=O)C[C@H]1CC[C@H]2[C@H](COc3ccc(NC(=O)C4CC4)cc3C(=O)N2C)O1 | . | . | - | . | . | - | .
Cc1ccc(Nc2nc(-c3ccc(S(=O)(=O)N4CCCC4)cc3)cs2)cc1C | - | - | . | - | . | . | .
COCc1cccc(-c2cc(C(=O)OC)c3n(c2=O)CCC3)c1 | . | . | - | . | . | - | .
CCOc1ccc(NC(=S)Nc2ccc(OCC)cc2)cc1 | - | - | - | - | - | - | .
CCSc1nnc(SCC(=O)c2c(N)n(C)c(=O)n(C)c2=O)s1 | - | 4.2 | - | - | . | - | -
c1ccc(CCn2nnc(-c3ccc(N4CCOCC4)cc3)n2)cc1 | . | . | - | . | . | - | .
N#C/C(=C\c1cccc(Cl)c1)c1n[nH]c(Cn2cncn2)n1 | - | 2.9 | - | - | - | - | -
COC(=O)C1CN(C2CCCC2)CCS(=O)(=O)N1Cc1ccc(C(F)(F)F)cc1 (stereo unspecified) | . | . | - | . | . | - | .
COC(=O)c1ccc(CSc2ccc3nnc(-c4ccccn4)n3n2)o1 | - | 4.7 | - | - | - | - | -
CC(=O)N1CCN(S(=O)(=O)c2cccc(C(=O)NC3CCCC3)c2)CC1 | - | - | - | - | . | - | .
C/C=C/c1ccc(OCCCNC2CCCC2)c(OC)c1 | - | 9.6 | - | - | - | - | 12
Cc1ccc(NC(=O)CSc2nc3c(c(=O)[nH]2)CCC3)c(C)c1 | - | 7.4 | - | - | - | - | -
COCCCn1cc(CN2CC=CS2(=O)=O)nn1 | . | . | - | . | . | - | .
SMILES | MPTP block | aDG glyco up | ADAM10 inh | V-ATPase pH | Lipid droplet | ADAM17 inh | aDG glyco conf
COc1ccc(C)cc1-n1nnnc1SCc1csc(C)n1 | - | - | - | - | . | - | .
CCCn1c(SCC(=O)Nc2nnc(C(C)C)s2)nc2c1c(=O)n(C)c(=O)n2C | - | - | - | - | . | - | .
Cc1ccc(-n2c(SC/C=C/c3ccccc3)nnc2-c2cccs2)cc1 | . | . | - | . | . | - | .
CCC(C)Nc1nc(OCC(F)(F)F)nc(OCC(F)(F)F)n1 (stereo unspecified) | - | - | - | - | . | - | .
COc1cc(C(=O)NC2CCCCN(Cc3cccc(Cl)c3)C2=O)cc(OC)c1OC (stereo unspecified) | . | . | - | . | . | - | .
Cc1csc2nc(CSc3nc4ccccc4o3)cn12 | - | - | - | - | . | - | .

High-throughput results (PubChem)
